Screening results as filed in PubChem BioAssay.
The list is not random: actives were taken first. Their share in the collection is about 1.2%.
ARFGAP1 inh: inhibitors of rat ARFGAP1 GAP activity, primary screen, biochemical, fluorescence polarization, GDP tracer; AID 651572, 2012; 0.26% of 360,000 active; inhibition, % at 16.5 µM; Arfgap1-stimulated ARF1 GTP hydrolysis, GDP FP detection; ADP-ribosylation factor GTPase-activating protein 1 (Rattus norvegicus), Q62848;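 active = inhibition above a per-plate limit, mean inhibition of low control wells plus 3 SD, cut at about 25% in these data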
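System: truncated rat Arfgap1 GAP domain / Medium: HEPES-based buffer, pH 7.5 / Also added: N-terminally truncated human ARF1-GTP substrate / Incubation: enzyme reaction 120 min at 25 °C after 20 min preincubation / Measured by: FP of antibody-bound GDP Alexa 633 tracer, ex 620/em 688 nm / Replicates: singlicate, each compound tested once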
ASAP1 GAP inh: inhibitors of human ASAP1 ArfGAP activity, primary screen, biochemical, fluorescence polarization. Arf-GAP with SH3 domain, ANK repeat and PH domain-containing protein 1 (Homo sapiens), …. ASAP1-stimulated ARF1 GTP hydrolysis, GDP FP detection. inhibition, % at 16.5 µM. 0.19% of 360,000 active. AID 624377, 2012; in the data active = inhibition above about 25%
CTSL1 counter: Fasciola hepatica cathepsin L1 inhibitors, primary screen, counter-screen for PFM18AAP inhibitor project, biochemical, QFRET, fluorogenic peptide substrate; recombinant F. hepatica cathepsin L1, Z-Leu-Arg-MCA fluorescence; inhibition, % at 5.96 µM; 0.49% of 300,000 active; AID 1906, 2009;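 active = inhibition above the mean of all tested compounds plus 3 SD, set per screening campaign, cut at about 17% in these data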
NPR1 activator: GC-A stimulated cGMP production enhancers – HEK293 GC-A cells, cGMP TR-FRET, EC30 ANP, primary screen. AID 1671463, 2021. activation, % at 10 µM. Atrial natriuretic peptide receptor 1 (Homo sapiens), P16066. 0% at EC30 ANP, 100% saturating ANP. 0.14% of 370,000 active; in the data active = activation above about 40%
Target sequence (P16066 whole entry, looked up): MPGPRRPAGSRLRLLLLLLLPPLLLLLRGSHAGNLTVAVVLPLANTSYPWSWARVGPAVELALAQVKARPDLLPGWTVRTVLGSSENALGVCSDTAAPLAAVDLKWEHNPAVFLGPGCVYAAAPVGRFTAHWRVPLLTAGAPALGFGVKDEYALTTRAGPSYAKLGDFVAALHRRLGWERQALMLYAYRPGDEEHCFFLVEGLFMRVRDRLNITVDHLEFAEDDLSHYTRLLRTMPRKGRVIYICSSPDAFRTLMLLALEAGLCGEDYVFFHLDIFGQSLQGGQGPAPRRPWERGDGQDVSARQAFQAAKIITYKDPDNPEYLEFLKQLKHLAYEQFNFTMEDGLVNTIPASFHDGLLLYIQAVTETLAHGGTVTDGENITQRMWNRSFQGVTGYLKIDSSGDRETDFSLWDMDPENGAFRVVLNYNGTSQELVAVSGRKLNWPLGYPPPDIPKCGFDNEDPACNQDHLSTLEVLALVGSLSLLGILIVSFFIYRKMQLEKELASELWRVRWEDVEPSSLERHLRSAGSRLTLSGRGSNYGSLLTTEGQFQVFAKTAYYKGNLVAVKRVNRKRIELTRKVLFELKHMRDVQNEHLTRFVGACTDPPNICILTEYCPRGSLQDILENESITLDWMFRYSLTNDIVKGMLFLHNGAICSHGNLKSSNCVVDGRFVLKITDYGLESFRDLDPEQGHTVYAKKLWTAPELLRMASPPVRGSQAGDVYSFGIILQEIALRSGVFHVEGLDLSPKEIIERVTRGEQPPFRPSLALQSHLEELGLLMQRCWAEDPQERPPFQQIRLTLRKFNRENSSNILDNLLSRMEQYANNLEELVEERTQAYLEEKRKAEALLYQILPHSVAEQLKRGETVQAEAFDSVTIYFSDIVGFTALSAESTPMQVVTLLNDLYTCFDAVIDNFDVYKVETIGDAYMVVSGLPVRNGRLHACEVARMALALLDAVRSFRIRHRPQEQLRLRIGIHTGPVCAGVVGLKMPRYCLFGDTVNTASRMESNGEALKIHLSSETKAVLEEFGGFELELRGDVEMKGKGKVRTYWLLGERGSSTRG
GC-B act: human GC-B receptor activators, primary screen, HEK293 GC-B cells, cGMP TR-FRET, EC30 CNP. AID 1920062, 2024. 0.11% of 370,000 active. Atrial natriuretic peptide receptor 2 (Homo sapiens), P20594. activation, % at 10 µM. 0% at EC30 CNP, 100% saturating CNP;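 active = activation at 10 µM reaching about 35% in either raw or pattern-adjusted values, limit read from the data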
core dimer inh: inhibitors of HCV core protein dimerization, primary screen, biochemical, TR-FRET, high-throughput; TR-FRET GST/Flag-core106 dimerization, 1536-well; 0.33% of 300,000 active; inhibition, % at 5 µM;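 active = inhibition above the mean of all tested compounds plus 3 SD, set per screening campaign, cut at about 45% in these data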
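assay system = GST-tagged and Flag-tagged HCV core protein residues 1-106 | controls = unlabelled core106 and no-GST-core106 wells | incubation = compound-protein-antibody incubation 4 h at 22.5 °C | probe or stimulus = Eu donor and XL665 acceptor anti-tag antibodies | read-out = % inhibition based on acceptor/donor emission ratio | signal = TR-FRET 671 and 617 nm emission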
ARFGAP1 inh conf: ARFGAP1 inhibitor hit confirmation, biochemical, fluorescence polarization, triplicate. shares compounds with ARFGAP1 inh. ARFGAP1-stimulated ARF1 GTP hydrolysis, GDP tracer FP. inhibition, % at 16.5 µM. 30% of 890 active. AID 651608, 2012;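 active = average inhibition over triplicates above the hit cutoff set in the earlier primary screen, cut at about 25% in these data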
Each line names hits and unclear results; the compound was inactive in the other large screens (follow-up assays come after a bar, where shown).

COc1ccc(N2CC(C(=O)Nc3ccc(S(=O)(=O)Nc4nccs4)cc3)CC2=O)c(OC)c1 (stereo not given)	ARFGAP1 inh 25 (no result: CTSL1 counter, core dimer inh) | ARFGAP1 inh conf inactive
CCN(CC)CCNc1nc(-c2ccco2)c2c(c1C#N)CC(C)(C)OC2	none
COc1ccc(-c2nc(C(=O)NCCCN3CCOCC3)cc3c2[nH]c2ccccc23)cc1OC	ARFGAP1 inh 28 | ARFGAP1 inh conf inactive
CC(C)=CCc1cc(-c2oc3cc(O)cc(O)c3c(=O)c2O)ccc1O	none
CCN(c1ccc(C)c(C)c1)S(=O)(=O)c1ccc2c(c1)CCN2C(=O)CCC(=O)O	ARFGAP1 inh 29 | ARFGAP1 inh conf inactive
N#CCCn1cc(/C=N/NC(N)=S)c(-c2ccc(-c3ccccc3)cc2)n1	ARFGAP1 inh 27, CTSL1 counter 29 | ARFGAP1 inh conf 26
Oc1ccc(Cl)cc1-c1cc(-c2ccccc2Cl)[nH]n1	none
CCSCCOC(=O)C1=C(C)NC(=O)NC1c1cccc(OC)c1OC (stereo not given)	ARFGAP1 inh 26 | ARFGAP1 inh conf inactive
CC1CCCN(C(=O)Cn2nnc(-c3cccnc3)n2)C1 (stereo not given)	ARFGAP1 inh 26 | ARFGAP1 inh conf inactive
COc1cccc(CNC(=O)Cn2ccc3cc(S(=O)(=O)N4CCCC4)ccc32)c1	none
CCOC(=O)c1c(NC(=O)C[n+]2ccc(N(C)C)cc2)sc(C)c1C	ARFGAP1 inh 25 | ARFGAP1 inh conf inactive
CC(=O)N1CCN(C(=O)c2cc(C)oc2C)CC1	none (no result: CTSL1 counter, core dimer inh)
CCCCN(CC)CCNC(=O)c1cc2c(=O)[nH]c3ccc(C)cc3c2s1	ARFGAP1 inh 29 | ARFGAP1 inh conf inactive
CCC(=O)Nc1ccc(NC(=O)CSc2nnnn2-c2ccc3c(c2)OCCO3)cc1	ARFGAP1 inh 33 | ARFGAP1 inh conf 42
CC(=O)N1CCC2(CC1)C/C(=N\NC(=S)Nc1ccccc1C)c1cc(O)ccc1O2	none
COc1ccc(NC(=O)Cn2nnc(C(=O)Nc3ccc(F)c(Cl)c3)c2N)cc1	ARFGAP1 inh 27 | ARFGAP1 inh conf 36
CCCN1C(=O)C(O)(CC(=O)c2cccc(OC)c2)c2ccccc21 (stereo not given)	none
CC(=O)Nc1ccc(S(=O)(=O)Nc2ccc(C(=O)NCC(=O)O)cc2)cc1	none
CC(=O)n1cc(/C=N/NC(=O)c2ccc(Cl)cc2)c2ccccc21	ARFGAP1 inh 27 | ARFGAP1 inh conf inactive
COc1cc([N+](=O)[O-])ccc1NC(=O)COC(=O)c1ccc(NC(N)=O)cc1	ARFGAP1 inh 29 | ARFGAP1 inh conf inactive
Cc1ccc2nc3c(cc2c1)CN(Cc1ccco1)C(=NCC1CCCO1)S3 (stereo not given)	none
CCN(CC)C(=O)CN(c1cccc(C(F)(F)F)c1)S(C)(=O)=O	ARFGAP1 inh 31 | ARFGAP1 inh conf inactive
CC(C)c1cccc(C(C)C)c1NC(=O)OC1CCCCC1	ARFGAP1 inh 28 (no result: CTSL1 counter, core dimer inh) | ARFGAP1 inh conf inactive
Cc1cccc(NC(=S)NC(=O)/C=C/c2ccco2)c1	none
CN=C(Nc1cc(C)nn1CCC#N)c1ccccc1	none
CCCOc1ccc(F)cc1-c1cc(C(=O)Nc2ccc(OC)cc2OC)[nH]n1	none (no result: CTSL1 counter, core dimer inh)
COc1cc(NC(=O)COc2ccc([N+](=O)[O-])cc2)ccc1NC(=O)c1ccco1	ARFGAP1 inh 58 (no result: CTSL1 counter, core dimer inh) | ARFGAP1 inh conf 75
C=CCn1c2ccccc2c2nnc(SCCCn3c(=O)[nH]c4ccccc43)nc21	ARFGAP1 inh 40 (no result: CTSL1 counter, core dimer inh) | ARFGAP1 inh conf inactive
COc1cc(Cl)c(NC2=CC(=O)C(=O)c3ccccc32)c(OC)c1	ARFGAP1 inh 28 (no result: CTSL1 counter, core dimer inh) | ARFGAP1 inh conf inactive
CC(C)C[C@H]1CN(CCCC[C@H]2CNC(=O)C(=O)N2CC2CCCCC2)C(=O)C(=O)N1CCc1ccccc1	ARFGAP1 inh 30 (no result: CTSL1 counter, core dimer inh) | ARFGAP1 inh conf inactive
C=C(C)COc1ccc(-c2[nH]ncc2-c2ccc(OC)cc2)c(O)c1	ARFGAP1 inh 26 | ARFGAP1 inh conf inactive
C#CCOCCOCCOCCNc1nc(N2CCN(C(=O)[C@H](CCC(=O)O)n3cc(C(N)CC(C)C)nn3)CC2)nc(N2CCN(C(=O)[C@H](Cc3ccc(O)cc3)n3cc(C(N)[C@H](C)CC)nn3)CC2)n1 (stereo not given in full)	none (no result: ARFGAP1 inh, ASAP1 GAP inh, NPR1 activator, GC-B act)
CCOC(=O)Cn1c(CCC(=O)O)ccc1-c1ccc(F)cc1	none
CCc1c(C)sc2nc3c(C(=O)N4CCOCC4)cc(C(=O)c4cc(F)ccc4O)cn3c(=O)c12	none
O=C(N/N=C/C(Cl)=C\c1ccccc1)c1ccco1	none
O=C(CCCc1ccccc1)N=C1SC2CS(=O)(=O)CC2N1c1ccccc1F (stereo not given)	ARFGAP1 inh 29 | ARFGAP1 inh conf inactive
COc1ccc(Cl)cc1NC(=O)c1nnn(CC(=O)Nc2ccc3c(c2)OCO3)c1N	ARFGAP1 inh 94 | ARFGAP1 inh conf 132
Fc1cccc(F)c1/C=C/c1ccc2ccccc2n1	none
CCCCCc1c(C)nc(N2CCc3ccccc32)[nH]c1=O	ARFGAP1 inh 26 (no result: CTSL1 counter, core dimer inh) | ARFGAP1 inh conf inactive
O=C(NCc1ccc2[nH]c3c(c2c1)CCCC3)c1ccc(S(=O)(=O)N2CCCCC2)cc1	none
O=C(CSc1nc2scc(-c3ccco3)c2c(=O)n1-c1ccccc1)N1CCOCC1	none
COc1ccc(OCCOc2ccc(C)nc2[N+](=O)[O-])cc1	none
O=C1CSC(c2ccccn2)N1c1ccc2ccccc2c1 (stereo not given)	none
Cc1ccc(CNC(=O)c2c(-c3ccccc3Cl)noc2C)cc1	none
Cc1ccc(NC(=O)C2C3/C=C\CCCCC32)cc1C (stereo not given)	ARFGAP1 inh 44 | ARFGAP1 inh conf inactive
COc1cc(NC(=O)c2cc3ccccc3o2)ccc1NC(=O)c1ccco1	ARFGAP1 inh 27 | ARFGAP1 inh conf inactive
O=C(CCN1CCN(c2ccccc2)CC1)Nc1ccc(Cl)cc1	none
COc1cc(-c2nc3cnccn3c2Nc2ccc(C)cc2)ccc1O	none
COCCNCc1nc2sc(C)c(-c3ccccc3)c2c(=O)[nH]1	ARFGAP1 inh 28 | ARFGAP1 inh conf inactive
